Assay outcomes: PubChem, several laboratories
Compounds with a hit are over-represented: about 4% of the library has one in this group of screens.
KCNK9 block: KCNK9 potassium channel inhibitors, primary screen, HEK293 cells, thallium flux; Potassium channel subfamily K member 9 (Homo sapiens), Q9NPC2; FluxOR thallium flux fluorescence; stronger effect = lower value; B-score at 10 µM; hit rate 1.2% among 310,000;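 active = ratio B-score over 3 SD below the library mean, with starting fluorescence within 5 SD of its mean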;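 note: negative B-score means less thallium flux so channel inhibition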
KCNQ1 pot: potentiators or activators of KCNQ1 channel, primary screen, cell-based, thallium flux, high-throughput | hit rate 0.35% among 310,000 | CHO-K1 KCNQ1, thallium flux FluxOR fluorescence; stronger effect = higher value | AID 2648, 2010 | B-score at 10 µM;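 active = fluorescence ratio B-score, a plate-corrected score, at least three library SD, with initial intensity B-score within 5 SD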
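Schedule – 37 °C overnight plating, 90-min dark dye load, 20-min compound pretreatment · System – stable KCNQ1 CHO-K1 line · Probe or stimulus – thallium- and potassium-containing depolarizing buffer · Measured by – kinetic FluxOR fluorescence, 10 s baseline plus 110 s post-stimulus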
KCNQ1 inh: inhibitors of human KCNQ1 channel, primary screen, cell-based, thallium flux, high-throughput. Potassium voltage-gated channel subfamily KQT member 1 (Homo sapiens), P51787. CHO-K1 KCNQ1, FluxOR thallium flux fluorescence; stronger effect = higher value. B-score at 10 µM. hit rate 1.3% among 310,000;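 active = compounds whose thallium flux B-score, printed positive for inhibition, exceeds three library SD while starting fluorescence stays within three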;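 note: channel opened by potassium depolarization with thallium stimulus after 20 min compound exposure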
hERG rescue: hERG rescue from dofetilide block, primary screen, cell-based, CHO-hERG, FluxOR thallium flux, dofetilide IC70. AID 1511, 2009. dofetilide IC70 present. activation (rescue from dofetilide block), less the hit threshold, % at 10 µM. hit rate 0.51% among 310,000. Voltage-gated inwardly rectifying potassium channel KCNH2 (Homo sapiens), Q12809;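 active = activation above the mean of controls blocked by dofetilide plus 5 SD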;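 note: thallium influx through hERG after potassium depolarization seen as dye fluorescence rise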
PHOSPHO1 inh: PubChem AID 1565. Phosphoethanolamine/phosphocholine phosphatase (Homo sapiens), Q8TCT1. inhibition, % at 13.3 µM. recombinant PHOSPHO1, absorbance phosphatase assay. hit rate 1.1% among 290,000; in the data active = inhibition above about 60%
Target sequence (Q8TCT1 whole entry, looked up): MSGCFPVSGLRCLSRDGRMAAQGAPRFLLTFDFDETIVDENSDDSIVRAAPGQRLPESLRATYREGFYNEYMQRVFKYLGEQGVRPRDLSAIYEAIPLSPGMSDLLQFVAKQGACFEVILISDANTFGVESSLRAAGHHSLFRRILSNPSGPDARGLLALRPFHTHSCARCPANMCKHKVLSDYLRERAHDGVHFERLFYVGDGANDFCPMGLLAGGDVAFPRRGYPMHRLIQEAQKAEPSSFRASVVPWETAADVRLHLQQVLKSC
KCNK3 block: human KCNK3 channel inhibitors, primary screen, CHO cells, FluxOR thallium flux, B-score; Potassium channel subfamily K member 3 (Homo sapiens), O14649; FluxOR fluorescence; stronger effect = lower value; B-score at 10 µM; hit rate 0.84% among 340,000;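 active = B-score under library mean minus 4 SD, starting fluorescence ratio at most library mean plus 5 SD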;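 note: more negative B-score means stronger inhibition of thallium flux through KCNK3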
Target sequence (O14649 whole entry, looked up): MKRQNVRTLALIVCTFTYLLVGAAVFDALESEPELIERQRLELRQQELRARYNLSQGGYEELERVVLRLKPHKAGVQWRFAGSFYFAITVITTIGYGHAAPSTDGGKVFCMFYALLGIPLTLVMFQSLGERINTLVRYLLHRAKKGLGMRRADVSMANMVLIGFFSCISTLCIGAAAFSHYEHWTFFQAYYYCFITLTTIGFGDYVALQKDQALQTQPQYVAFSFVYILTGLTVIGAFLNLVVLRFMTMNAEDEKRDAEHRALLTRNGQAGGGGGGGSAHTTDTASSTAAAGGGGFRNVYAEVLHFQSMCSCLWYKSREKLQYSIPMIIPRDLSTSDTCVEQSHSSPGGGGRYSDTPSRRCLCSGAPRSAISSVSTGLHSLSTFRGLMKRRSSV
KCNK3 confirm: retest of human KCNK3 channel inhibitors, confirmation, CHO cells, FluxOR thallium flux, triplicate | shares compounds with KCNK3 block | FluxOR fluorescence; 0% buffer, 100% carvedilol maximal block | ratio percent of control, % at 10 µM | hit rate 99% among 2,400 | AID 651638, 2012;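 active = ratio percent of control, averaged over triplicates, above buffer control mean plus 5 SD, cut at about 64% in these data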;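 note: ratio is the fluorescence rise from min to max over baseline after thallium stimulus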
KCNK3 noninduced: thallium flux inhibition in non-induced cells, primary screen, counter-screen for KCNK3 inhibitor project, cell-based, non-induced KCNK3 line, FluxOR thallium, triplicate | shares compounds with KCNK3 block | non-induced KCNK3 parental cells; stronger effect = lower value | thallium flux ratio (lower = more inhibition) at 10 µM | hit rate 40% among 2,400 | AID 651747, 2012;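 active = thallium flux ratio, averaged over three wells, more than 5 SD below the buffer control mean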;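 note: host cells are CHO cells without KCNK3 induction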
Of the large screens only hits and unclear results are named; the others gave an inactive call (follow-up assays come after a bar, where shown).

COc1ccccc1/C=C/C1C(C(=O)OCC(C)C)=C(C)N=C2SCCC(=O)N21 (configuration not stated)	KCNK3 block -9.3 | KCNK3 confirm 92 | KCNK3 noninduced 0.16
COC(=O)C1=CN(Cc2ccc(OC)cc2)C=C(C(=O)OC)C1c1cc(OC)c(OC)c(OC)c1	none
Cc1c(C(=O)N2CCN(c3ccc(C(F)(F)F)cn3)CC2)oc2ccccc12	KCNK3 block -11.5 | KCNK3 confirm 135.3 | KCNK3 noninduced 0.148
Cc1onc(-c2ccccc2)c1-c1csc(COc2ccccc2)n1	KCNK9 block -7.76, KCNK3 block -11.8 | KCNK3 confirm 96.0 | KCNK3 noninduced 0.139
COc1ccccc1-c1c(C)oc2c(CN3CCN(CCO)CC3)c(O)ccc2c1=O	KCNK3 block -20 | KCNK3 confirm 59 | KCNK3 noninduced inactive
O=C(CSc1c(Cl)cccc1Cl)NC1CCCc2ccccc21 (configuration not stated)	none
O=[N+]([O-])c1ccc(N2CCOCC2)cc1SCc1ccco1	none
Cc1ccc2c(c1)N(C(=O)CCC(=O)N1CCN(c3ccccc3)CC1)CCO2	none
CC(=O)c1cccc(S(=O)(=O)Nc2ccc3nc(C)sc3c2)c1	none
CCOc1ccccc1NC(=O)COc1coc(CN2CCc3ccccc3C2)cc1=O	none (no result: PHOSPHO1 inh)
O=C(Cc1ccccc1)N[C@H](c1ccccc1)P(=O)(O)CO	none
O=C(CSc1nnc(NC(=O)c2ccccc2F)s1)NCC1CCCO1 (configuration not stated)	KCNK3 block -8.8 | KCNK3 confirm 86 | KCNK3 noninduced inactive
COc1cccc(C(=O)OCC(=O)c2ccc(Br)s2)c1	KCNK3 block -9.3 | KCNK3 confirm 97 | KCNK3 noninduced inactive
COc1ccc(OC)c(-c2csc(NC(=O)Cc3ccccc3)n2)c1	KCNK3 block -9.4 | KCNK3 confirm 125 | KCNK3 noninduced 0.15
CCOC(=O)c1cnc(-c2ccccc2)nc1Oc1cccc(Cl)c1	none
O=C(CSc1nc2[nH]ncc2c(=O)n1-c1ccccc1)NCCc1ccccc1	none
FC(F)(F)C1=Nc2cccc3cccc(c23)N1	KCNK3 block -13.3 (no result: KCNK9 block, KCNQ1 pot, KCNQ1 inh, hERG rescue, PHOSPHO1 inh) | KCNK3 confirm 127.3 | KCNK3 noninduced 0.106
Cc1ccc2c(CN(C)Cc3cccc(F)c3)cc(=O)oc2c1C	KCNK3 block -13 | KCNK3 confirm 116 | KCNK3 noninduced 0.15
Cc1nn(-c2ccc(Cl)c(Cl)c2)c(=O)c2ccccc12	KCNK3 block -11 | KCNK3 confirm 105 | KCNK3 noninduced inactive
CCOCCCNC(=O)/C(C#N)=C/c1ccc(Cl)c([N+](=O)[O-])c1	KCNK3 block -9.1 | KCNK3 confirm 122 | KCNK3 noninduced 0.12
CCc1ccccc1N1C(=O)C(Cl)=C(N2CCOCC2)C1=O	none
CCc1ccc(CNC(=O)CCn2ccc3cc(S(=O)(=O)N4CCCC4)ccc32)cc1	KCNK3 block -10 | KCNK3 confirm 117 | KCNK3 noninduced 0.15
CC(C)(C)C1=Nn2c(nnc2-c2ccccc2F)SC1	none
COc1cc2cc(C(c3nnnn3C3CCCC3)N3CCc4ccccc43)c(=O)[nH]c2cc1OC (configuration not stated)	none
COc1ccc(N2CCN(c3oc(Cc4ccccc4)nc3C#N)CC2)cc1	none
CCOc1ccccc1NC(=S)NC(=O)CCCOc1ccc(Cl)cc1Cl	KCNK3 block -11 | KCNK3 confirm 109 | KCNK3 noninduced inactive
O=C(COC(=O)c1ccccc1-c1ccccc1[N+](=O)[O-])c1ccccc1	KCNK3 block -11 | KCNK3 confirm 92 | KCNK3 noninduced inactive
COCCOCCn1c(/C=C/c2ccccc2)nc2ccccc21	KCNK3 block -9.23 | KCNK3 confirm 93.0 | KCNK3 noninduced inactive
O=C(N/N=C/c1ccc(-c2ccc([N+](=O)[O-])cc2)o1)[C@H]1C[C@@H]1c1ccccc1	none
Cc1n[nH]c(=S)n1Cc1ccccc1	none
Cc1noc(C)c1COC(=O)CCN1c2ccccc2Sc2ccccc21	KCNK3 block -9.7 | KCNK3 confirm 126 | KCNK3 noninduced 0.14
COc1ccc(OC)c(-c2csc(N(Cc3ccco3)C(=O)c3ccco3)n2)c1	KCNK9 block -7.3, KCNK3 block -12 | KCNK3 confirm 102 | KCNK3 noninduced inactive
CN(CCCCOc1ccc(F)cc1)Cc1ccccc1	none
Cc1ccc(C(=O)NCCCn2ccnc2)o1	none
COc1cccc(N2CCN(c3ccc4nnc(CCC(=O)Nc5ccccc5OC)n4n3)CC2)c1	none
Cc1c(C(=O)Nc2ccc(Cl)cc2)c2ccccn2c1CCc1ccncc1	KCNK3 block -9.7 | KCNK3 confirm 109 | KCNK3 noninduced 0.14
COc1ccc(OC)c(C(C)NC(=O)C(C)Cc2ccccc2)c1 (configuration not stated)	none
COc1ccc(CCNC(=O)COC(=O)c2cccn2C)cc1	none (no result: KCNK9 block, KCNQ1 pot, KCNQ1 inh, hERG rescue, PHOSPHO1 inh)
CCSc1nc2ccccc2n1C(=O)c1ccc(S(=O)(=O)N2CCCCC2)cc1	none
Cc1cc(SCc2cccc(Cl)c2)nc(=O)[nH]1	none
CN1CCN(c2ncnc3sc(-c4ccccc4)cc23)CC1	none
O=C(c1ccccc1)C1CCN(c2ncccc2[N+](=O)[O-])CC1	KCNK3 block -8.8 | KCNK3 confirm 85 | KCNK3 noninduced inactive
COc1ccccc1C(=O)Nc1cccc(NC(=O)c2ccccc2OC)n1	KCNK3 block -11 | KCNK3 confirm 113 | KCNK3 noninduced inactive
C=CCc1cc(C)ccc1OCCCC(C(=O)OCC)C(=O)OCC	KCNK3 block -12 | KCNK3 confirm 101 | KCNK3 noninduced inactive
Cc1ccc(-c2cc(-c3ccc(C)o3)nc(N)c2C#N)cc1	KCNK3 block -11 | KCNK3 confirm 101 | KCNK3 noninduced inactive
COc1cc2ccccc2cc1C(=O)Nc1nccs1	KCNK3 block -9.6 | KCNK3 confirm 94 | KCNK3 noninduced inactive
